Source: PubChem BioAssay (several laboratories)
The list is not random: actives were taken first. Their share in the collection is about 12%.
Lmaj promast: reduces viability of Leishmania major promastigotes; resazurin fluorescence viability; inhibition, % at 10 µM; 9% of 200,000 active; AID 1063; in the data active = inhibition above about 50%;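 note: promastigotes grown with compound for 44 hours at 28 °C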
Dynein transport: blocks dynein driven cargo transport along microtubules; 0.47% of 220,000 active; z-score, hits read low; 3617.4 mouse cells, GR-EGFP nuclear translocation imaging; test concentration mostly 20 µM; stimulated with dexamethasone, 1 µM; active compounds read low; AID 1381;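 active = plate z-score of nuclear minus cytoplasmic receptor signal below a set negative limit, without overly bright fluorescence or cell loss, cut at about -3.5 in these data, passing the limit was not always enough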;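 note: z-score of nuclear minus cytoplasmic ring GR-EGFP intensity difference per well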
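Buffer or medium: tet-free, stripped-serum medium; reagent: dexamethasone at 1.0 µM final, 30 min; incubation: 48 h induction, 1 h compound, 30 min dex at 37 °C; measured by: formaldehyde fixation, Hoechst nuclear stain, 10x automated fluorescence imaging; read-out: nuclear-to-cytoplasmic GR-EGFP distribution per well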
Autophagy HCS: alters autophagy in cells; calls only at 10 µM (by protocol); 0.98% of 190,000 active; MEF GFP-LC3 puncta imaging; test concentration mostly 10 µM; AID 463193;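 active = percentage of spot-positive cells more than 3 SD above its plate mean, without a fluorescence outlier flag or 80% toxicity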;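 note: spot-positive cell cutoff set from DMSO-treated cells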
b-catenin transl: modulators of beta-catenin nuclear translocation; HeLa beta-catenin nuclear translocation, immunofluorescence imaging; nuclear translocation activity, % at 5 µM; 0.3% of 190,000 active; AID 1665;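 active = nuclear translocation activity above 50% at 5 µM, with a well cell count of 50 or more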;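 note: per-cell ratio of nuclear to cytoplasmic median beta-catenin stain intensity; plate controls were DMSO negative control for no effect and GSK-3 inhibitor IX positive control for full effect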
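Technique: fluorescence imaging of beta-catenin antibody stain plus DAPI / Material: human HeLa cell line / Incubation: compound treatment 24 h, 37°C, 5% CO2 / Read-out basis: % activation of per-cell nuclear versus cytoplasmic median beta-catenin signal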
CHOP inhibitor: CHOP inhibition in unfolded protein response. CHO-K1 CHOP-promoter luciferase, tunicamycin-induced, 15-18 h. inhibition, % at 10 µM. 3.8% of 220,000 active;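 active = compounds that reduced the stress-induced luciferase reporter signal by more than about 70% of percent inhibition, limit read from the data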;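 note: 0% = tunicamycin plus vehicle and 100% = wells without tunicamycin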
MT stabilizer: stabilizes microtubules in HeLa cells | HeLa tubulin immunostaining HCS, 24 h; share of cells brighter than vehicle mean+2SD | 0.83% of 200,000 active | % tubulin-high responders, % at 10 µM;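 active = plate Z-score above 3 for both tubulin-high and condensed-nucleus cell shares, with cell loss under 80%, at 10 µM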;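 note: anti alpha tubulin signal scored within the nucleus-defined area of each cell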
Numbers without * were called inactive.

For Cc1cc(C)n2ncc(/C(N)=N/OC(=O)Nc3ccc(Cl)cc3)c2n1 the results were Dynein transport 1.6, b-catenin transl 3 and CHOP inhibitor -5.
For Oc1ccccc1/C=N/Nc1cccc2cccnc12 the results were Lmaj promast -5, Dynein transport -0.58, Autophagy HCS active, b-catenin transl 0, CHOP inhibitor 10 and MT stabilizer 2.
`COc1ccc(OC)c(C2=NNC(=NCc3ccc4c(c3)OCO4)SC2)c1` gave Lmaj promast 92*, Dynein transport 1, Autophagy HCS inactive, b-catenin transl -1, CHOP inhibitor 1 and MT stabilizer 2.
Screening CN(c1ccccc1)S(=O)(=O)c1cccc(NC(=O)CSc2nnc(N)s2)c1 returned Lmaj promast 78*, Dynein transport 1.3, Autophagy HCS inactive, b-catenin transl 0, CHOP inhibitor 32 and MT stabilizer 3.
`CCCCN(CCCNC(=O)CN1C(=O)COc2ccccc21)c1ccccc1` gave Lmaj promast 7, Dynein transport 0.6, Autophagy HCS active, b-catenin transl 0, CHOP inhibitor 74* and MT stabilizer 2.
Screening CC(C)(C)c1ccc(Cn2c(=N)n(CC(O)c3ccco3)c3ccccc32)cc1 (stereo not given) returned Lmaj promast 100*, Dynein transport -0.032, Autophagy HCS inactive, b-catenin transl -1, CHOP inhibitor 76* and MT stabilizer 9.5*.
`CCOc1ccccc1NC(=S)N(Cc1cc2ccc(C)cc2[nH]c1=O)CC1CCCN1CC` (stereo not given) gave Lmaj promast 9, Dynein transport 0.088, Autophagy HCS inactive, b-catenin transl -2, CHOP inhibitor 11 and MT stabilizer 3.
CCOC(=O)C1=C(C)NC(SCC(=O)O)=NC1c1ccccc1 (stereo not given) was read as Lmaj promast -7, Dynein transport -0.74, Autophagy HCS inactive, b-catenin transl -6, CHOP inhibitor 28 and MT stabilizer 4.
CC(=O)Nc1ccc(S(=O)(=O)N2CCN(Cc3cccs3)CC2)cc1 was read as Lmaj promast -1, Dynein transport -0.56, Autophagy HCS inactive, b-catenin transl 0, CHOP inhibitor -8 and MT stabilizer 4.
O=C(NCc1ccc2c(c1)OCO2)C1CCCN1C(=O)Nc1cccc(Cl)c1 (stereo not given) was read as Lmaj promast 99*, Dynein transport -0.43, Autophagy HCS inactive, b-catenin transl -6, CHOP inhibitor 0 and MT stabilizer 4.
CC(C)(C)NS(=O)(=O)c1ccc(CCC(=O)Nc2cc(Cl)ccc2Oc2ccccc2)cc1 was read as Lmaj promast 98*, Dynein transport -0.84, Autophagy HCS inactive, b-catenin transl 3, CHOP inhibitor 35 and MT stabilizer 3.
CS(=O)(=O)Nc1ccc(C2=NN(C(=O)c3ccco3)C(c3ccccc3)C2)cc1 (stereo not given) was read as Lmaj promast 68*, Dynein transport 0.74, Autophagy HCS inactive, b-catenin transl 0, CHOP inhibitor 21 and MT stabilizer 2.
`CCOC(=O)c1cc(-c2ccccc2)nc2nc(N3CCCCC3)sc12` gave Lmaj promast 72*, Dynein transport -0.77, Autophagy HCS inactive, CHOP inhibitor 26 and MT stabilizer 2.
For Cc1cc2nc3n(c2cc1C)CC1CC(C(=O)NCc2cccc(C(F)(F)F)c2)N(C)C31 (stereo not given) the results were Dynein transport -0.47, b-catenin transl -1 and CHOP inhibitor -13.
CCOC(=O)c1c(C)n(C)c2ccc(O)c(CN3CCCCC3)c12 was read as Lmaj promast 31, Dynein transport -0.043, Autophagy HCS inactive, b-catenin transl 0, CHOP inhibitor 14 and MT stabilizer 2.
For COc1ccccc1NC(=O)CN(C)S(=O)(=O)c1cc(C)ccc1OC the results were Lmaj promast 9, Dynein transport -1.4, Autophagy HCS inactive, CHOP inhibitor 15 and MT stabilizer 1.
Screening COc1ccc(-n2ncc(S(=O)(=O)c3ccccc3)c2-c2ccc(Cl)cc2)cc1 returned Lmaj promast 99*, Dynein transport -0.72, Autophagy HCS inactive, b-catenin transl -3, CHOP inhibitor -30 and MT stabilizer 3.
`CCOc1ccc(NC(=O)CN(C)Cc2cc(=O)n3c(-c4ccccc4)csc3n2)cc1OCC` gave Lmaj promast 9, Dynein transport -0.16, Autophagy HCS inactive, b-catenin transl 0, CHOP inhibitor 9 and MT stabilizer 11.
For CN(C)S(=O)(=O)c1ccc(C(=O)OCC(=O)c2ccc(OC(F)F)cc2OC(F)F)cc1 the results were Lmaj promast 7, Dynein transport -0.35, Autophagy HCS inactive, b-catenin transl -2, CHOP inhibitor 68 and MT stabilizer 2.
`Cc1cccc(NC(=O)c2cccc3c2-c2ccccc2C3=O)n1` gave Lmaj promast 2, Dynein transport -0.37, Autophagy HCS inactive, b-catenin transl 0, CHOP inhibitor 10 and MT stabilizer 2.
For COc1ccc(CNC(=O)CN(Cc2ccccc2)S(=O)(=O)c2ccc(Cl)cc2)cc1 the results were Lmaj promast 98*, Dynein transport -0.61, Autophagy HCS inactive, b-catenin transl -3, CHOP inhibitor 56 and MT stabilizer 2.
For O=C1NC(Cc2c[nH]c3ccccc23)C(=O)N1Cc1ccc(CN2C(=O)NC(Cc3c[nH]c4ccccc34)C2=O)cc1 (stereo not given) the results were Lmaj promast 8, Dynein transport 0.47, Autophagy HCS inactive, b-catenin transl 0, CHOP inhibitor 2 and MT stabilizer 5.
`Cc1ccccc1/C=C\c1nc2ccccc2c(=O)[nH]1` gave Lmaj promast 1, Dynein transport 0.16, Autophagy HCS inactive, b-catenin transl -1, CHOP inhibitor 84* and MT stabilizer 26.
For O=[N+]([O-])c1ccccc1-c1cc(-c2ccccc2O)n[nH]1 the results were Lmaj promast 58*, Dynein transport -0.16, Autophagy HCS inactive, b-catenin transl 0, CHOP inhibitor 8 and MT stabilizer 5.
`CN(C[C@@H](CC1CCCCC1)N(C[C@H](Cc1ccccc1)N(CCc1ccccc1)N=O)N=O)N=O` gave Lmaj promast 7, Dynein transport -0.4, Autophagy HCS inactive, b-catenin transl 0, CHOP inhibitor -9 and MT stabilizer 3.
For O=C(N/N=C/c1ccccn1)c1cccc(S(=O)(=O)N2CCCC2)c1 the results were Dynein transport -0.61, b-catenin transl 1 and CHOP inhibitor 15.
For Cc1ccc(C(=O)CSc2nnc(-c3ccc4[nH]c(C)c(C)c4c3)o2)cc1C the results were Lmaj promast 8, Dynein transport -0.34, Autophagy HCS inactive, b-catenin transl -7, CHOP inhibitor 74* and MT stabilizer 3.
